Assay results from ChEMBL document CHEMBL3297735, “Optimization of troglitazone derivatives as potent anti-proliferative agents: towards more active and less toxic compounds” (Eur J Med Chem, 2014).

Assays:
PC-3 = experiment: Cytotoxicity against human PC3 cells assessed as cell viability at 10 uM after 72 hrs by MTS assay in presence of 10% fetal calf serum relative to control; format: functional; settings: PC-3, 72 h, read-out: Activity
[1] = Cytotoxicity against human MiaPaCa cells assessed as cell viability at 10 uM after 72 hrs by MTS assay in presence of 10% fetal calf serum relative to control; format: functional; settings: MIA PaCa-2, 72 h, read-out: Activity
MDA-MB-231 [2] = experiment: Cytotoxicity against human MDA-MB-231 cells assessed as cell viability at 10 uM after 72 hrs by MTS assay in presence of 10% fetal calf serum relative to control; format: functional; settings: MDA-MB-231, 72 h, read-out: Activity
Procedure, shortened: (§1)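 Cells were grown in RPMI with L-glutamine, 10% FCS, penicillin/streptomycin and fungizone at 37 °C under 5% CO2. Wells were seeded with 1900 cells for MCF-7 or 1300 cells for MDA-MB-231. After 24 h, compound was added from a 10 mM DMSO stock (final DMSO 1%) for 72 h, with DMSO-only controls. Viable cells were read by MTS at 490 nm and expressed as % of untreated. Mean ± SEM, N = 3.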

[3] = Acute toxicity in iv dosed BALBc/AnNHsd mouse; format: organism-based; settings: in vivo
Procedure, shortened: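 Acute toxicity run in female BALBc/AnNHsd mice given the compounds by intravenous injection. The read-out was the maximum tolerated dose (MTD). Compounds were dissolved in a mixture of solvents, and the top dose was capped by solubility in that mixture.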

[4] = Cytotoxicity against human hepatocytes assessed as cell viability at 200 uM after 90 mins by MTT assay relative to control; format: cell-based, Hepatocyte; settings: read-out: Activity
Procedure, shortened: (§2)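 Cryopreserved human hepatocytes were plated at 0.1 × 10⁶ cells/well and exposed to compound for 90 min. MTT was then added for 30 min at 37 °C, plates were centrifuged, and formazan was dissolved in DMSO. Absorbance was read at 595 nm. Surviving cells are expressed as % of non-treated cells ± SEM.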

[5] = Cytotoxicity against human hepatocytes assessed as cell viability at 100 uM after 90 mins by MTT assay relative to control; format: cell-based, Hepatocyte; settings: read-out: Activity; procedure, shortened: as §2
[6] = Cytotoxicity against human MDA435 cells assessed as cell viability at 10 uM after 72 hrs by MTS assay in presence of 10% fetal calf serum relative to control; format: functional; settings: MDA-MB-435, 72 h, read-out: Activity
HCT-116 = experiment: Cytotoxicity against human HCT116 cells assessed as cell viability at 10 uM after 72 hrs by MTS assay in presence of 10% fetal calf serum relative to control; format: functional; settings: HCT-116, 72 h, read-out: Activity
HepG2 = experiment: Cytotoxicity against human HepG2 cells assessed as cell viability at 10 uM after 72 hrs by MTS assay in presence of 10% fetal calf serum relative to control; format: functional; settings: HepG2, 72 h, read-out: Activity
LNCaP = experiment: Cytotoxicity against human LNCAP cells assessed as cell viability at 10 uM after 72 hrs by MTS assay in presence of 10% fetal calf serum relative to control; format: functional; settings: read-out: Activity
[7] = Toxicity in BALBc/AnNHsd mouse assessed as mortality at 34 mg/kg, iv relative to control; format: organism-based; set-up: dose 34 mg/kg, route intravenous; settings: in vivo
MCF7 [8] = experiment: Cytotoxicity against human MCF7 cells assessed as cell viability at 10 uM after 72 hrs by MTS assay in presence of 10% fetal calf serum relative to control; format: functional; settings: MCF7, 72 h, read-out: Activity; procedure, shortened: as §1
Mus musculus [9] = experiment: Toxicity in BALBc/AnNHsd mouse assessed as behavioral changes at 65.5 mg/kg, iv; format: organism-based; set-up: dose 65.5 mg/kg, route intravenous; settings: in vivo
Mus musculus [10] = experiment: Toxicity in BALBc/AnNHsd mouse assessed as change in body weight at 65.5 mg/kg, iv measured on day 1 (reference value: 17.67 +/- 0.33 g); format: organism-based; set-up: dose 65.5 mg/kg, route intravenous; settings: in vivo
Procedure, shortened: (§3)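 Acute toxicity was assessed in female BALBc/AnNHsd mice after intravenous injection of compound in a solvent mixture, to estimate the maximum tolerated dose.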

Mus musculus [11] = experiment: Toxicity in BALBc/AnNHsd mouse assessed as change in body weight at 65.5 mg/kg, iv measured on day 2 (reference value: 19 +/- 1 g); format: organism-based; set-up: dose 65.5 mg/kg, route intravenous; settings: in vivo; procedure, shortened: as §3
MCF7 [12] = experiment: Cytotoxicity against human MCF7 cells after 24 hrs by CellTiterGlo assay in presence of 1% fetal calf serum; format: functional, cell-based; settings: MCF7, 24 h
Procedure, shortened: (§4)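 MCF-7 was maintained in phenol red DMEM and MDA-MB-231 in L-15. Cells were seeded in 6-well plates at 8.10⁴ cells/well in medium with 10% FCS and 2 mM L-glutamine. Medium was then switched to 1% FCS with 2 mM L-glutamine for treatment, with 0.1% DMSO controls. Cells were washed, trypsinized and counted with CellTiter-Glo luminescence. Each treatment was run in triplicate, and IC50 was taken as the concentration halving viable cells.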

Mus musculus [13] = experiment: Toxicity in BALBc/AnNHsd mouse assessed as mortality at 65.5 mg/kg, iv; format: organism-based; set-up: dose 65.5 mg/kg, route intravenous; settings: in vivo
Mus musculus [14] = experiment: Toxicity in BALBc/AnNHsd mouse assessed as change in body weight at 65.5 mg/kg, iv measured on day 15 (reference value: 18.33 +/- 0.33 g); format: organism-based; set-up: dose 65.5 mg/kg, route intravenous; settings: in vivo; procedure, shortened: as §3
Mus musculus [15] = experiment: Toxicity in BALBc/AnNHsd mouse assessed as change in organ morphology at 65.5 mg/kg, iv; format: organism-based; set-up: dose 65.5 mg/kg, route intravenous; settings: in vivo
MDA-MB-231 [16] = experiment: Cytotoxicity against human MDA-MB-231 cells after 24 hrs by CellTiterGlo assay in presence of 1% fetal calf serum; format: functional, cell-based; settings: MDA-MB-231, 24 h; procedure, shortened: as §4
Mus musculus [17] = experiment: Toxicity in BALBc/AnNHsd mouse assessed as change in organ morphology at 34 mg/kg, iv; format: organism-based; set-up: dose 34 mg/kg, route intravenous; settings: in vivo; procedure, shortened: as §3
Mus musculus [18] = experiment: Toxicity in BALBc/AnNHsd mouse assessed as change in body weight at 34 mg/kg, iv measured between day 1 and day 15 (reference value: 18 +/- 1 g); format: organism-based; set-up: dose 34 mg/kg, route intravenous; settings: in vivo; procedure, shortened: as §3
Mus musculus [19] = experiment: Toxicity in BALBc/AnNHsd mouse assessed as behavioral changes at 34 mg/kg, iv; format: organism-based; set-up: dose 34 mg/kg, route intravenous; settings: in vivo; procedure, shortened: as §3
Mus musculus [20] = experiment: Toxicity in BALBc/AnNHsd mouse assessed as mortality at 64.6 mg/kg, iv; format: organism-based; set-up: dose 64.6 mg/kg, route intravenous; settings: in vivo

SMILES: Cc1c(C)c2c(c(C)c1O)CCC(C)(COc1ccc(/C=C3\SC(=O)NC3=O)cc1)O2 (stereo not drawn)
- viability at 10 µM (PC-3): 83.1%
- viability at 10 µM [1]: 95%
- viability at 10 µM (MDA-MB-231 [2]): 69.3%
- MTD [3]: 34 mg/kg
- viability at 1.5 h, 200 µM [4]: 43.1%
- viability at 1.5 h, 100 µM [5]: 62.8%
- viability at 10 µM [6]: 73.1%
- viability at 10 µM (HCT-116): 88%
- viability at 10 µM (HepG2): 82.3%
- viability at 10 µM (LNCaP): 85.4%
- mortality [7]: > 50%
- viability at 10 µM (MCF7 [8]): 84%

SMILES: Cc1c(C)c2c(c(C)c1CCCCCCNC(=O)OC(C)(C)C)CCC(C)(COc1ccc(/C=C3\SC(=O)NC3=O)cc1)O2 (racemic)
- viability at 10 µM (PC-3): 73.7%
- viability at 10 µM [1]: 69.7%
- viability at 10 µM (MDA-MB-231 [2]): 49.3%
- viability at 1.5 h, 200 µM [4]: 80.3%
- viability at 1.5 h, 100 µM [5]: 85.1%
- viability at 10 µM [6]: 60.9%
- viability at 10 µM (HCT-116): 45.2%
- viability at 10 µM (HepG2): 22.7%
- viability at 10 µM (LNCaP): 32.2%
- viability at 10 µM (MCF7 [8]): 75.5%

SMILES: Cc1c(C)c2c(c(C)c1CCCCCCN)CCC(C)(COc1ccc(/C=C3\SC(=O)N(C)C3=O)cc1)O2.O=C(O)C(F)(F)F (racemic)
- viability at 10 µM (PC-3): 7.7%
- Activity (Mus musculus [9]): Non-toxic
- Activity (Mus musculus [10]): 17.67 g
- Activity (Mus musculus [11]): 19 g
- viability at 10 µM [1]: 0%
- IC50 (MCF7 [12]): 6.1 µM
- Activity (Mus musculus [13]): Non-toxic
- viability at 10 µM (MDA-MB-231 [2]): 0%
- MTD [3]: 65.5 mg/kg
- viability at 1.5 h, 200 µM [4]: 82.7%
- viability at 1.5 h, 100 µM [5]: 82.6%
- Activity (Mus musculus [14]): 18.5 g
- viability at 10 µM [6]: 0%
- Activity (Mus musculus [15]): Non-toxic
- IC50 (MDA-MB-231 [16]): 6.7 µM
- viability at 10 µM (HCT-116): 0%
- viability at 10 µM (HepG2): 0%
- viability at 10 µM (LNCaP): 11.6%
- viability at 10 µM (MCF7 [8]): 0%

SMILES: Cc1c(C)c2c(c(C)c1CCCCCCN)CCC(C)(COc1ccc(/C=C3\SC(=O)NC3=O)cc1)O2.O=C(O)C(F)(F)F (racemic)
- Activity (Mus musculus [17]): Non-toxic
- Activity (Mus musculus [18]): 21.5 g
- viability at 10 µM (PC-3): 60.1%
- viability at 10 µM [1]: 5.9%
- IC50 (MCF7 [12]): 3.6 µM
- viability at 10 µM (MDA-MB-231 [2]): 7.6%
- MTD [3]: 34 mg/kg
- viability at 1.5 h, 200 µM [4]: 79.9%
- Activity (Mus musculus [19]): Non-toxic
- viability at 1.5 h, 100 µM [5]: 83.2%
- viability at 10 µM [6]: 35.2%
- IC50 (MDA-MB-231 [16]): 1.5 µM
- viability at 10 µM (HCT-116): 6.9%
- viability at 10 µM (HepG2): 12.9%
- viability at 10 µM (LNCaP): 46.8%
- Activity (Mus musculus [20]): Toxic
- viability at 10 µM (MCF7 [8]): 2.7%

SMILES: Cc1c(C)c2c(c(C)c1OC(=O)OC(C)(C)C)CCC(C)(CN1C(=O)S/C(=C\c3ccc(O)cc3)C1=O)O2 (racemic)
- viability at 10 µM (PC-3): 85.1%
- viability at 10 µM [1]: 72.2%
- viability at 10 µM (MDA-MB-231 [2]): 57.9%
- viability at 1.5 h, 200 µM [4]: 37.8%
- viability at 1.5 h, 100 µM [5]: 65.1%
- viability at 10 µM [6]: 66%
- viability at 10 µM (HCT-116): 30.1%
- viability at 10 µM (HepG2): 23.4%
- viability at 10 µM (LNCaP): 55%
- viability at 10 µM (MCF7 [8]): 85.7%

SMILES: Cc1c(C)c2c(c(C)c1O)CCC(C)(CN1C(=O)S/C(=C\c3ccc(O)cc3)C1=O)O2 (racemic)
- viability at 10 µM (PC-3): 36.3%
- viability at 10 µM [1]: 0%
- viability at 10 µM (MDA-MB-231 [2]): 4.8%
- viability at 1.5 h, 200 µM [4]: 103%
- viability at 1.5 h, 100 µM [5]: 110%
- viability at 10 µM [6]: 13.4%
- viability at 10 µM (HCT-116): 5.3%
- viability at 10 µM (HepG2): 20.8%
- viability at 10 µM (LNCaP): 48.9%
- viability at 10 µM (MCF7 [8]): 5.2%

SMILES: Cc1c(C)c2c(c(C)c1O)CCC(C)(COc1ccc(CC3SC(=O)NC3=O)cc1)O2 (stereo not drawn) [TROGLITAZONE]
- viability at 10 µM (PC-3): 86.2%
- viability at 10 µM [1]: 98.3%
- viability at 10 µM (MDA-MB-231 [2]): 88.1%
- viability at 1.5 h, 200 µM [4]: 22.5%
- viability at 1.5 h, 100 µM [5]: 52.2%
- viability at 10 µM [6]: 87.8%
- viability at 10 µM (HCT-116): 90.7%
- viability at 10 µM (HepG2): 85.8%
- viability at 10 µM (LNCaP): 82.8%
- viability at 10 µM (MCF7 [8]): 96.7%
